Test results: ChEMBL document CHEMBL5058577, “EUbOPEN Chemogenomics Library 2 (Multiplex)” (2022)

Test system: U2OS
Assay: Multiplex assay against U2OS
Assay type: toxicity, cell-based
Details: human
In short: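 Phenotypes for tubulin, mitochondrial mass and membrane permeability are expressed as per cents of healthy-nucleus cells. Cells were stained live at seeding with Hoechst33342, BioTracker Green Microtubule Cytoskeleton Dye, MitoTracker Red and Annexin V Alexa Fluor 680, then imaged after compound addition on a CQ1 microscope at 37°C and 5% CO2. Machine-learning gating in CellPathfinder separated Hoechst high-intensity objects from normal cells, divided normal cells by nuclear state (healthy, pyknosed, fragmented) and divided pyknosed cells into mitotic or apoptotic.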

[1] = 12 h, 1 µM, compound concentration 1 uM, replicate 1
[2] = 12 h, 1 µM, compound concentration 1 uM, replicate 2
[3] = 12 h, 10 µM, compound concentration 10 uM, replicate 1
[4] = 12 h, 10 µM, compound concentration 10 uM, replicate 2
[5] = 24 h, 1 µM, compound concentration 1 uM, replicate 1
[6] = 24 h, 1 µM, compound concentration 1 uM, replicate 2
[7] = 24 h, 10 µM, compound concentration 10 uM, replicate 1
[8] = 24 h, 10 µM, compound concentration 10 uM, replicate 2
[9] = 48 h, 1 µM, compound concentration 1 uM, replicate 1
[10] = 48 h, 1 µM, compound concentration 1 uM, replicate 2
[11] = 48 h, 10 µM, compound concentration 10 uM, replicate 1
[12] = 48 h, 10 µM, compound concentration 10 uM, replicate 2

## CN[C@@H](C)C(=O)N[C@H](C(=O)N1CCC[C@H]1C(=O)Nc1snnc1-c1ccccc1)C1CCCCC1 [GDC-0152]
[1]
  Population Apoptotic (%): 60%
  Population Fragmented Nuclei (%): 25%
  Population Healthy Nuclei (%): 61%
  Population Hoechst High Intensity Objects (%): 5%
  Population Membrane Permeable-Phenotype (%): 51%
  Population Mitochondria Different-Phenotype (%): 24%
  Population Mitotic Cells (%): 39%
  Population Normal (%): 94%
  Population Pyknosed Nuclei (%): 13%
  Population Tubulin-Different-Phenotype (%): 47%
  Total Cell Count: 176
[2]
  Population Apoptotic (%): 89%
  Population Fragmented Nuclei (%): 21%
  Population Healthy Nuclei (%): 60%
  Population Hoechst High Intensity Objects (%): 11%
  Population Membrane Permeable-Phenotype (%): 50%
  Population Mitochondria Different-Phenotype (%): 38%
  Population Mitotic Cells (%): 10%
  Population Normal (%): 88%
  Population Pyknosed Nuclei (%): 17%
  Population Tubulin-Different-Phenotype (%): 52%
  Total Cell Count: 121
[3]
  Population Apoptotic (%): 72%
  Population Fragmented Nuclei (%): 39%
  Population Healthy Nuclei (%): 44%
  Population Hoechst High Intensity Objects (%): 4%
  Population Membrane Permeable-Phenotype (%): 65%
  Population Mitochondria Different-Phenotype (%): 61%
  Population Mitotic Cells (%): 27%
  Population Normal (%): 95%
  Population Pyknosed Nuclei (%): 16%
  Population Tubulin-Different-Phenotype (%): 76%
  Total Cell Count: 208
[4]
  Population Apoptotic (%): 70%
  Population Fragmented Nuclei (%): 18%
  Population Healthy Nuclei (%): 65%
  Population Hoechst High Intensity Objects (%): 5%
  Population Membrane Permeable-Phenotype (%): 73%
  Population Mitochondria Different-Phenotype (%): 70%
  Population Mitotic Cells (%): 29%
  Population Normal (%): 94%
  Population Pyknosed Nuclei (%): 15%
  Population Tubulin-Different-Phenotype (%): 91%
  Total Cell Count: 114
[5]
  Population Apoptotic (%): 72%
  Population Fragmented Nuclei (%): 21%
  Population Healthy Nuclei (%): 55%
  Population Hoechst High Intensity Objects (%): 5%
  Population Membrane Permeable-Phenotype (%): 20%
  Population Mitochondria Different-Phenotype (%): 18%
  Population Mitotic Cells (%): 27%
  Population Normal (%): 94%
  Population Pyknosed Nuclei (%): 23%
  Population Tubulin-Different-Phenotype (%): 19%
  Total Cell Count: 196
[6]
  Population Apoptotic (%): 85%
  Population Fragmented Nuclei (%): 34%
  Population Healthy Nuclei (%): 44%
  Population Hoechst High Intensity Objects (%): 8%
  Population Membrane Permeable-Phenotype (%): 25%
  Population Mitochondria Different-Phenotype (%): 28%
  Population Mitotic Cells (%): 14%
  Population Normal (%): 91%
  Population Pyknosed Nuclei (%): 21%
  Population Tubulin-Different-Phenotype (%): 27%
  Total Cell Count: 144
[7]
  Population Apoptotic (%): 68%
  Population Fragmented Nuclei (%): 36%
  Population Healthy Nuclei (%): 43%
  Population Hoechst High Intensity Objects (%): 3%
  Population Membrane Permeable-Phenotype (%): 53%
  Population Mitochondria Different-Phenotype (%): 59%
  Population Mitotic Cells (%): 31%
  Population Normal (%): 96%
  Population Pyknosed Nuclei (%): 20%
  Population Tubulin-Different-Phenotype (%): 59%
  Total Cell Count: 220
[8]
  Population Apoptotic (%): 92%
  Population Fragmented Nuclei (%): 20%
  Population Healthy Nuclei (%): 40%
  Population Hoechst High Intensity Objects (%): 10%
  Population Membrane Permeable-Phenotype (%): 59%
  Population Mitochondria Different-Phenotype (%): 65%
  Population Mitotic Cells (%): 7%
  Population Normal (%): 89%
  Population Pyknosed Nuclei (%): 38%
  Population Tubulin-Different-Phenotype (%): 81%
  Total Cell Count: 121
[9]
  Population Apoptotic (%): 93%
  Population Fragmented Nuclei (%): 35%
  Population Healthy Nuclei (%): 32%
  Population Hoechst High Intensity Objects (%): 8%
  Population Membrane Permeable-Phenotype (%): 16%
  Population Mitochondria Different-Phenotype (%): 12%
  Population Mitotic Cells (%): 6%
  Population Normal (%): 91%
  Population Pyknosed Nuclei (%): 32%
  Population Tubulin-Different-Phenotype (%): 9%
  Total Cell Count: 246
[10]
  Population Apoptotic (%): 88%
  Population Healthy Nuclei (%): 30%
  Population Membrane Permeable-Phenotype (%): 38%
  Population Mitochondria Different-Phenotype (%): 17%
  Population Mitotic Cells (%): 11%
  Population Pyknosed Nuclei (%): 34%
  Population Tubulin-Different-Phenotype (%): 27%
  Total Cell Count: 170
[11]
  Population Apoptotic (%): 100%
  Population Fragmented Nuclei (%): 47%
  Population Healthy Nuclei (%): 22%
  Population Hoechst High Intensity Objects (%): 11%
  Population Membrane Permeable-Phenotype (%): 39%
  Population Mitochondria Different-Phenotype (%): 39%
  Population Mitotic Cells (%): 0%
  Population Normal (%): 88%
  Population Pyknosed Nuclei (%): 29%
  Population Tubulin-Different-Phenotype (%): 43%
  Total Cell Count: 246
[12]
  Population Apoptotic (%): 98%
  Population Fragmented Nuclei (%): 45%
  Population Healthy Nuclei (%): 8%
  Population Hoechst High Intensity Objects (%): 14%
  Population Membrane Permeable-Phenotype (%): 80%
  Population Mitochondria Different-Phenotype (%): 50%
  Population Mitotic Cells (%): 1%
  Population Normal (%): 85%
  Population Pyknosed Nuclei (%): 45%
  Population Tubulin-Different-Phenotype (%): 80%
  Total Cell Count: 138
